Granule exo inh: blocks lytic granule exocytosis; TALL-104 LAMP-1 surface exposure, flow cytometry; cells stimulated with thapsigargin and PMA; inhibition, % at 10 µM; hit rate 0.66% among 360,000; AID 651702;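 active = inhibition above about 55%, limit read from the data; inconclusive = no clear call, values can overlap the other calls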
Apaf-1 inh: blocks human Apaf-1 apoptosome activity | O14727 | reconstituted apoptosome caspase-3 activity, DEVD-Rh110 fluorescence | inhibition, % at 20 µM | hit rate 0.71% among 330,000; active = inhibition of at least 40% at 20 µM;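 note: plate controls were DMSO wells for no effect and DEVD-CHO caspase inhibitor wells for full effect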
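Material: biochemical Apaf-1 apoptosome reconstitution. Medium: Hepes buffer, pH 7.5. Also added: cytochrome c activation, bis-DEVD rhodamine 110 substrate. Timing: 30 min compound preincubation, 50 min activation, room temperature. Measured by: rhodamine 110 fluorescence at Ex 480/Em 540 nm.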
MPTP inh: blocks calcium-induced mitochondrial swelling | inhibition, % at 10 µM | AID 602449 | hit rate 1.4% among 360,000 | isolated mouse mitochondria, Ca2+ swelling absorbance, 30 min;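 active = inhibition of 50% or more, scaled per plate between neutral and stimulator controls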;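 note: 0% = DMSO wells given calcium and 100% = 1 mM EGTA wells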
beta cell repl: inducers of beta-cell replication in MIN6 cells; MIN6 cells proliferation, ATPlite luminescence, 48 h; cells starved in 0.2% serum; 100% = growth in 10% serum; proliferation, % at 10 µM; hit rate 0.29% among 330,000;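 active = compounds whose signal lies at least 3.5 SD above the mean of all wells on their plate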;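 note: 0% = DMSO-treated cells in low-serum medium and 100% = 10% serum control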
iPSC survival up: hiPSC single-cell survival enhancement | ATPlite luminescence; 100% = ROCK inhibitor wells, 0% = DMSO | survival enhancement, % at 20 µM | hit rate 0.044% among 360,000 | AID 602274; in the data active = survival enhancement above about 18%;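 note: cells exposed to compounds for 16 hours before the ATP read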
UBC13 polyUb: human UBC13 polyubiquitination inhibition | P61088 | UBC13 polyubiquitin chain formation, TR-FRET | inhibition, % at 20 µM | hit rate 0.47% among 330,000; in the data active = inhibition above about 45%, passing the limit was not always enough; inconclusive = no clear call, values can overlap the other calls
Target sequence (P61088 whole entry, looked up): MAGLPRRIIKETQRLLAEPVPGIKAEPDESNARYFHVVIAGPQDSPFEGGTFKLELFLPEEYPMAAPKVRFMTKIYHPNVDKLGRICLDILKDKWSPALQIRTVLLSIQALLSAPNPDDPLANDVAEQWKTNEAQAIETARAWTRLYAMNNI
Casp3 counter: caspase-3 inhibition (UBC13 counter-screen); shares compounds with UBC13 polyUb; Recombinant caspase-3, Caspase-Glo 3/7 luminescence, 60 min; inhibition, % at 20 µM; hit rate 4% among 1,400; AID 488856;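 active = mean inhibition across replicates above about 26%, limit read from the data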;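 note: plate controls were DMSO with caspase-3 for no effect and DMSO wells lacking enzyme for full effect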
Target sequence (P42574 whole entry, looked up): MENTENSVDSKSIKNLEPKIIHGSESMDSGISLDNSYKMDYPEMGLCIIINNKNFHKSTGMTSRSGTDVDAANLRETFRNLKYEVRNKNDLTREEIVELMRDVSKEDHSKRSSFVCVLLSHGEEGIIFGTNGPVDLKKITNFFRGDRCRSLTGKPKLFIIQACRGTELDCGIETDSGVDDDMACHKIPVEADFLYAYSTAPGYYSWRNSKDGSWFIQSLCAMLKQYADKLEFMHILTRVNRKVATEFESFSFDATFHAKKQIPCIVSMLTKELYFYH
UBC13 conf: human UBC13 polyubiquitin inhibition, confirmed | shares compounds with UBC13 polyUb | UBC13 polyubiquitination, TR-FRET, biochemical | inhibition, % at 10 µM | hit rate 68% among 1,400 | AID 488859; in the data active = inhibition above about 45%; inconclusive = no clear call, values can overlap the other calls
* marks the source's active call; other numbers are inactive results; u = inconclusive; x = not tested or not shown. Sampled rows, rich in hits. Any-hit rate of the full collection: about 3%.

SMILES | Granule exo inh | Apaf-1 inh | MPTP inh | beta cell repl | iPSC survival up | UBC13 polyUb | Casp3 counter | UBC13 conf
CCc1cc(Cn2nc(-c3ccccc3)cc2C(=O)NCc2cccs2)on1 | 3.7 | 16.1 | 5.1 | -8.9 | 0.8 | 7.7 | x | x
O=c1oc2ccccc2c(NCc2ccccc2)c1[N+](=O)[O-] | -8.4 | 12.2 | 4.1 | 1.6 | 0.5 | -6.8 | x | x
Oc1cccc(NC(=S)N=Nc2c(O)[nH]c3ccc(Br)cc23)c1 | -3.9 | 7.1 | 34.6 | -5.7 | 0.7 | 86.1* | 3.1 | u
C#CCOCCOCCOCCNc1nc(N2CCN(C(=O)CCCCCCCCCCNC(=O)[C@H]([C@@H](C)CC)n3cc(CCCCN=C(N)N)nn3)CC2)nc(N2CCN(C(=O)CCCCCCCCCCNC(=O)[C@@H]([C@H](C)O)n3cc(C)nn3)CC2)n1 | -1.8 | 44.9* | -13.6 | -6.5 | 2.3 | 123.1* | -1.6 | 124.9*
C#CCOCCOCCOCCNc1nc(N2CCN(C(=O)CCCCCCCCCCNC(=O)[C@H](CCCCN)n3cc(C)nn3)CC2)nc(N2CCN(C(=O)CCCCCCCCCCNC(=O)[C@@H]([C@H](C)O)n3cc(C)nn3)CC2)n1 | -0.9 | 54.4* | -4.2 | -7.6 | 2.1 | 116.7* | -1.2 | 110.9*
CC1CCCN(C(=O)COC(=O)c2ccc(=O)n(Cc3ccccc3)n2)C1 (configuration not stated) | -4.0 | 3.3 | -0.8 | 0.9 | -0.6 | 0.6 | x | x
COc1cc(-c2nc3ccc(N4CCN(C)CC4)cc3[nH]2)cc(OC)c1OC | -0.5 | 10.0 | -0.3 | -2.7 | 0.6 | 45.4* | -1.1 | 37.0
Cc1nc(N)nc(N)c1-c1ccc([N+](=O)[O-])cc1 | 3.1 | x | -1.9 | x | -1.1 | x | x | x
Cc1cc(OCC(=O)N(Cc2ccccc2)C2CCS(=O)(=O)C2)ccc1Cl (configuration not stated) | -1.0 | 9.5 | 0.3 | -2.9 | -0.7 | 2.1 | x | x
Cc1cc(N2CCN(C(=O)c3[nH]c(C(F)(F)F)nc3-c3ccccc3)CC2)c2ccccc2n1 | 1.9 | x | 0.1 | x | -3.6 | x | x | x
CN(C)C(CNC(=O)c1coc2ccccc2c1=O)c1ccccc1 (configuration not stated) | 4.8 | 11.3 | -1.6 | -1.6 | -0.6 | 56.4* | 12.5 | 58.9*
CN=C1S/C(=C\c2cccc(Cl)c2Cl)C(=O)N1C | x | 7.7 | x | -1.1 | x | 4.4 | x | x
COc1ccccc1C(=O)N=c1sc2c(C)ccc(OC)c2n1C | 32.0 | 11.1 | 2.5 | -1.1 | -0.5 | 47.5* | 72.8* | u
N#Cc1c(Cl)nc(N/N=C/c2ccccc2)c(Cl)c1Cl | -2.9 | 8.8 | 0.2 | -2.8 | -0.9 | -9.7 | x | x
CC(C)n1ncc2c(C(=O)Nc3ccc(S(N)(=O)=O)cc3)cc(C3CC3)nc21 | -1.6 | 74.6* | -0.3 | 0.9 | 0.6 | 74.9* | -0.4 | 49.2*
Cc1csc(=O)n1CC(=O)Nc1nc2ccccc2s1 | -1.8 | 14.7 | -0.7 | -1.9 | -0.1 | 0.3 | x | x
COc1cccc(C2NC(=O)CCC2[N+](=O)[O-])c1OC (configuration not stated) | 0.0 | -3.0 | 0.0 | -3.4 | -0.5 | -4.3 | x | x
CC(C)n1cnc2c(Nc3ccc(F)c(Cl)c3)nc(NCCO)nc21 | -6.6 | 4.0 | -0.5 | 1.1 | -2.3 | 19.6 | x | x
CCNC(=S)N/N=C/c1ccc(-c2ccccc2)o1 | 0.7 | 8.9 | -0.6 | 0.0 | 3.1 | 0.6 | x | x
Cn1c(=O)cc(OCCCC(=O)NCCN2CCN(c3ccccc3F)CC2)c2ccccc21 | -5.4 | 7.0 | 0.1 | 2.2 | 0.3 | 57.1* | 0.1 | 37.9
O=C(Cn1cccc1C(=O)c1ccccc1)NCCCc1ccccc1 | 28.3 | 2.9 | -0.5 | 2.0 | -0.7 | -2.7 | x | x
CC(=O)Nc1ccc(S(=O)(=O)NNC(=O)NC23CC4CC(CC(C4)C2)C3)cc1 | -9.2 | 6.1 | 0.5 | -1.1 | -0.3 | -3.9 | x | x
NC(=S)N/N=C/c1ccc(-c2ccc(Cl)c(Cl)c2)o1 | 27.0 | 29.7 | 2.0 | -6.0 | -4.6 | -9.8 | x | x
C=CCNC(=O)c1onc(CSc2ccccc2)c1C(=O)NCC=C | -6.2 | 4.5 | -1.0 | 2.3 | -1.8 | 2.1 | x | x
